Assay outcomes: PubChem BioAssay, several laboratories
This is a sample that favours compounds with a hit; in the whole collection about 2.5% have one here.
H9c2 TAG inh: inhibitors of triacylglycerol accumulation, primary screen, cell-based, uHTS, fluorescence, H9c2; H9c2 cells, Nile Red lipid (TAG) fluorescence; cells loaded with 200 µM oleic acid; inhibition, % at 12.5 µM; actives 0.66% (n = 230,000); AID 651582, 2012;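 active = pattern-corrected inhibition of lipid staining of at least 50% with the nuclear-stain viability signal not falling by more than 50%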;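 also: 0% = DMSO wells and 100% = triacsin C control wells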
SR-BI DiI-HDL act: activators of SR-BI mediated DiI-HDL uptake, primary screen, ldlA[mSR-BI] CHO cells, DiI fluorescence | activation, % at 12.5 µM | AID 504775, 2011 | actives 0.096% (n = 320,000) | 3 h; 100 = double the neutral-control signal;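 active = mean replicate activation of at least 60% and every replicate at or above 60%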;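 also: 0% = median plate neutral-control signal and 100% = twice that signal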
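Material – SR-BI-overexpressing, LDLR-lacking CHO cells · Medium – BSA-supplemented, HEPES-buffered Ham's F12, pH 7.4 · Doses – single concentration · Times – compound with DiI-HDL co-incubation, 3 h at 37 °C · Measured by – bottom-read fluorescence, 550/595 nm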
Vif inh: HIV Vif self-association inhibitors, primary screen, imaging, HEK293T, single point | HEK293T cells, Vif self-association by quenched fluorescence, 24 h | inhibition, % at 7.49 µM | actives 0.35% (n = 340,000) | AID 602346, 2012; in the data active = inhibition above about 50%, passing the limit was not always enough
SR-BI DiI inh: inhibitors of SR-BI mediated HDL lipid uptake, primary screen, ldlA[mSR-BI] cells, fluorescence, single point; AID 488896, 2010; actives 0.96% (n = 320,000); inhibition, % at 12.5 µM; ldlA[mSR-BI] CHO cells, DiI-HDL uptake fluorescence, 3 h;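 active = mean replicate inhibition of at least 70% and a set share of replicates each scoring 70 or more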;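 also: 0% = median of neutral control wells and 100% = median of positive control wells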
Target sequence (Q61009 whole entry, looked up): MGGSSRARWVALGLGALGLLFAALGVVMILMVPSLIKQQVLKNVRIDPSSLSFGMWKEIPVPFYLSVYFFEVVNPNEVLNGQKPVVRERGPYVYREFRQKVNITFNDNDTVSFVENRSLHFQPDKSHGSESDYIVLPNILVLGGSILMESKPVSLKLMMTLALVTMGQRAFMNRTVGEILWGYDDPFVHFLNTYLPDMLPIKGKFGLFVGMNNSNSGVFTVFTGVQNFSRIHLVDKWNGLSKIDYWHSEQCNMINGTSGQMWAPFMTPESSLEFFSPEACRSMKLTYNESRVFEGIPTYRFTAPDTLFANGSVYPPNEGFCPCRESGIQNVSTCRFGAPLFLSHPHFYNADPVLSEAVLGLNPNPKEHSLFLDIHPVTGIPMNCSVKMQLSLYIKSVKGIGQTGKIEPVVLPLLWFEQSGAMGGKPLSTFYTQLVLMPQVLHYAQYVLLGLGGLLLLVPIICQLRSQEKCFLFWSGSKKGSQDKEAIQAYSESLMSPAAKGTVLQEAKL
SMARCA2 act: SMARCA2 (BRM) function activators, primary screen, cell-based, luminescence, high throughput; MG213 cells, MMTV-luciferase reporter, dexamethasone, overnight; actives 1% (n = 370,000); activation, % at 9.1 µM; in the data active = activation above about 7.8%;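 also: 0% = vehicle wells and 100% = reference activator wells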
TAG conf: triacylglycerol accumulation inhibitors, retest, confirmation, cell-based, single concentration, Nile Red fluorescence, H9c2 | shares compounds with H9c2 TAG inh | H9c2 lipid accumulation; cells loaded with 200 µM oleic acid | inhibition, % at 12.5 µM | actives 71% (n = 990) | AID 651629, 2012;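 active = mean inhibition across replicates of 40% or more; inactive = mean inhibition below 40%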;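 also: plate controls were DMSO only wells for no effect and Triacsin C treated wells for full effect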
Starred values were filed as active, the others as inactive; x = no result given.

SMILES	H9c2 TAG inh	SR-BI DiI-HDL act	Vif inh	SR-BI DiI inh	SMARCA2 act	TAG conf
COc1cc(C)ccc1OCCOc1ccccc1Cl	x	-4	-5	4	2	x
O=C(Cc1n[nH]c(=O)c2ccccc12)OCC(=O)c1ccc(F)cc1	-10	2	0	-2	-1	x
CC1CCN(c2cc(N3CCC(C)CC3)c([N+](=O)[O-])cc2/C=C(\C#N)c2nn(-c3ccccc3)c(N)c2C#N)CC1	52*	-47	8	47	3	49*
Cc1ccc(C(=O)CC2(O)C(=O)N(CCc3ccccc3)c3ccc(Br)cc32)o1 (stereo not given)	51*	x	-6	x	0	24
O=C(N/N=C/c1c[nH]c2ccccc12)c1cccc([N+](=O)[O-])c1	x	-12	-3	12	-4	x
CCOC(=O)c1c(CSC(=N)N)n(-c2ccccc2)c2cc(Br)c(OC(C)=O)cc12	62*	-44	7	44	-1	68*
O=C(NCc1cccnc1)c1ccc(S(=O)(=O)N2CCOCC2)cc1	x	21	-3	-21	2	x
S=C1NCCN1c1ccc(Cl)cc1	x	x	x	x	-3	x
COc1cc2c(cc1OC)CN(C(=S)Nc1ccccc1Cl)CC2	62*	-57	6	57	-2	6
O=C(CNS(=O)(=O)c1cccs1)N1CCN(c2ncccn2)CC1	x	x	x	x	-4	x
Cc1onc(-c2ccccc2)c1C(=O)NN=Cc1cc(Cl)cc(Cl)c1O	x	x	x	x	-4	x
O=C(N[C@@H](Cc1ccccc1)C(=O)N1CCC2CCN(S(=O)(=O)c3ccccc3)CC21)[C@@H]1CCCN1 (stereo not given in full)	x	x	x	x	-3	x
COC(=O)c1ccc(C(=O)OC)c(NC(=O)CN2CCN(c3ccc(OC)cc3)CC2)c1	56*	-50	x	50	2	20
CCC(CC)NCc1ccc2c(c1)c1ccccc1n2CC	52*	-30	3	30	2	37
COc1cc(C(=O)Nc2nnc(C3=COCCO3)o2)cc(OC)c1OC	8	4	x	-4	-4	x
O=C(OCc1ccc(Br)cc1)c1cc([N+](=O)[O-])ccc1N1CCOCC1	52*	x	x	x	-4	61*
CCC(=O)OCCNc1cc(SCCC(=O)OC)c2nonc2c1[N+](=O)[O-]	15	12	2	-12	-1	x
CCOC(=O)c1c(C)[nH]c(-c2csc(N)n2)c1C	64*	-12	112*	12	-2	5
CCS(=O)(=O)c1nc(S(=O)(=O)c2ccc(C)cc2)c(NCCCN(C)C)s1	-5	7	-7	-7	-1	x
C=CC[C@@H](CC(=O)N(CCO)Cc1ccccc1)C(=O)N[C@H](COC(=O)[C@@H](CC=C)Cc1ccc(F)cc1)Cc1c[nH]c2ccccc12	62*	-59	3	59	-2	63*
CCn1c(SCC(=O)NN=Cc2ccc(C(=O)O)cc2)nc2ccccc21	x	x	x	x	7	x
COc1ccc(-c2oc3ccc(-c4cc(OC)c(OC)c(OC)c4)cc3c2C(=O)c2ccc(OC)nc2)cc1	4	-44	1	44	1	x
CC(C)(C)NC(=O)C(c1ccc(-c2ccccc2)cc1)N(C[C@H]1CC[C@@H]([C@@H]2CC[C@H](CO)O2)O1)C(=O)c1ccc2ccccc2c1 (stereo not given in full)	65*	-20	6	20	-5	82*
CC1CCC2(CC1)NC(=O)N(CC(=O)Nc1ccc3c(c1)OCCCO3)C2=O (stereo not given)	8	12	22	-12	3	x
COc1ccc(-c2cc(-c3ccccc3)nc(SCC(=O)Nc3ncc(C)s3)c2C#N)cc1	x	-51	-7	51	-1	x
SMILES	H9c2 TAG inh	SR-BI DiI-HDL act	Vif inh	SR-BI DiI inh	SMARCA2 act	TAG conf
O=C(Nc1ccc2ccccc2c1)[C@@H]1C[C@H]1[C@@H](NP(=O)(c1ccccc1)c1ccccc1)c1ccccc1	52*	5	-3	-5	0	34
Cc1ccc(CNC(=O)NCc2ccccc2)cc1	-5	25	x	-25	1	x
COc1cccc(-c2cc(C(=O)Nc3ccncc3)c3ccccc3n2)c1	-9	-34	-12	34	-3	x
COc1cc(/C=C/C(=O)c2ccc3c(c2)OCO3)cc(OC)c1OC	4	-24	-7	24	x	x
O=C(CC1C[C@H](C(=O)N2CCCCC2)[C@@]2(CCc3ccccc3)c3[nH]c4ccccc4c3CCN2C1=O)NCc1cccc(C(F)(F)F)c1 (stereo not given in full)	91*	0	x	0	-1	88*
O=S1(=O)c2ccc(N3CCCC3)cc2Oc2ccccc2CN1Cc1cn(Cc2cccc(F)c2)nn1	x	x	x	x	-3	x
COc1ccc(/C=C2\SC(N3CCc4ccccc4C3)=NC2=O)cc1	x	36	15	-36	-1	x
Cc1cc(=O)oc2cc(OCc3c(F)cccc3Cl)ccc12	x	x	x	x	2	x
CCC(=O)Nc1nonc1-c1nc2ccccc2n1Cc1cccc2ccccc12	50*	-15	x	15	-3	65*
CC(C)(C)NC(=O)C[C@H]1C[C@H](C(=O)N2CCCCC2)[C@@]2(CCc3ccccc3)c3[nH]c4ccc(Cl)cc4c3CCN2C1=O	62*	24	x	-24	-3	45*
CCOC(=O)c1cc(CC)sc1NC(=O)c1cc(OC)c(OC)c(OC)c1	66*	-57	2	57	1	37
Cc1ccc2c(=O)n3c(nc2c1)C(Cc1ccc(O)cc1)NC(=O)c1cc2ccccc2cc1-3 (stereo not given)	53*	x	x	x	-4	67*
O=C(Nc1ccc(F)cc1)OCc1cn(Cc2ccc(F)cc2)nn1	x	x	x	x	-2	x
CCCC1O[C@@H]2C[C@H]3[C@@H]4CCC5=CC(=O)C=C[C@]5(C)[C@H]4[C@@H](O)C[C@]3(C)[C@]2(C(=O)CO)O1 (stereo not given in full)	66*	14	-8	-9	-3	79*
COc1cc(C#Cc2c(-c3cncn3C)n(C)c3ccc(-c4ccc(OC)c(OC)c4)cc23)cc(OC)c1	70*	-6	1	6	1	69*
